Calls of active or inactive are those of the source. The rule behind the calls is not given here.
Columns and labels:
Rattus norvegicus [1] = experiment: Percentage of animals selecting drug lever in trained rats at a dose 55 (nmol/kg); type: functional
Method in brief: (§1)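 Drug-naive rats held at about 80% of free-feeding weight were trained on a two-lever FR50 food schedule to tell ip LSD tartrate (186 nmol/kg, 0.08 mg/kg) from saline, given 30 min before sessions. Test drugs were given ip in saline (1 mL/kg). Tests ran under extinction and ended at 50 presses on either lever. Rats had to hold 85% correct on training days. Read-out was % selecting the drug lever per dose.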

Rattus norvegicus [2] = experiment: Percentage of animals selecting drug lever in 1-Trained rats at a dose 220 (nmol/kg); type: functional
Method in brief: (§2)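 Two-lever drug discrimination in food-restricted rats (~80% free-feeding weight) trained on FR 50 to tell saline from LSD tartrate (186 nmol/kg, 0.08 mg/kg ip, 30 min pre-session). Test drugs were given ip in saline, 1 mL/kg. Test sessions ran under extinction, ending at 50 presses on either lever. Testing required 85% training accuracy. Counts of rats tested and disrupted were recorded, plus the percentage selecting the drug lever.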

Rattus norvegicus [3] = experiment: Compound was tested for its effect on animals. Value reported as number of rats disrupted in trained rats at a dose of 220 (nmol/kg); type: functional; method in brief: as §2
[4] = molecular target: T1, 5-hydroxytryptamine receptor 1A (Rattus norvegicus, UniProt P19327); experiment: Binding affinity was measured against 5-hydroxytryptamine 1A receptor by displacement of [3H]8-OH-DPAT by lysergic acid amides
T1 sequence (P19327 whole entry): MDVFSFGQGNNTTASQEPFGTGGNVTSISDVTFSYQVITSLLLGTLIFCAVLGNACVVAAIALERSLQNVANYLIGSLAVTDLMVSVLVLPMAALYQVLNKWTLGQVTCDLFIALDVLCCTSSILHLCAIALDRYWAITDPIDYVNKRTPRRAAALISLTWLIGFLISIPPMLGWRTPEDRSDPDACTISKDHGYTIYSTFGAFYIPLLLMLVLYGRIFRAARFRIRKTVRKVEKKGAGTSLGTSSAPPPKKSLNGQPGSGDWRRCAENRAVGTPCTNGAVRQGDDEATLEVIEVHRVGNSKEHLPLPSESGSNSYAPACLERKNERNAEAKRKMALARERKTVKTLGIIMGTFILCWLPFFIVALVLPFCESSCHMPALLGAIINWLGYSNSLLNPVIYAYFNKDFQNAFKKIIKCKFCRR
Method in brief: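 Rat hippocampal membranes from pooled male Sprague-Dawley rats, preincubated at 37 °C, in 50 mM Tris HCl (pH 7.4) with 0.5 mM Na2EDTA, 0.1% ascorbate and 10 μM pargyline. Competition against 0.75 nM [3H]-8-OH-DPAT for 10 min at 37 °C, then GF/C filtration and scintillation counting. Triplicates. Three to four experiments combined, analysed with EBDA/LIGAND.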

[5] = molecular target: T2, 5-hydroxytryptamine receptor 2A (Rattus norvegicus, UniProt P14842); experiment: (§3) Binding affinity was measured against 5-hydroxytryptamine 2A receptor by displacement of [3H]- ketanserin by lysergic acid amides
Method in brief: (§4)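 Rat frontal cortex membranes from pooled male Sprague-Dawley rats, preincubated at 37 °C, in 50 mM Tris HCl (pH 7.4) with 0.5 mM Na2EDTA, 0.1% ascorbate, 10 μM pargyline and 5.7 mM CaCl2. Triplicates. Three to four experiments combined.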

Rattus norvegicus [6] = experiment: Percentage of animals selecting drug lever in 1-Trained rats at a dose 110 (nmol/kg); type: functional; method in brief: as §2
Rattus norvegicus [7] = experiment: Compound was tested for its effect on animals. Value reported as number of rats disrupted in trained rats at a dose of 55 (nmol/kg); type: functional; method in brief: as §2
Rattus norvegicus [8] = experiment: Potency in trained rats was determined with relative to reference compound […] at a dose of 55 (nmol/kg); type: functional
Rattus norvegicus [9] = experiment: Compound was tested for its effect on animals. Value reported as number of rats disrupted in trained rats at a dose of 110 (nmol/kg); type: functional; method in brief: as §2
Rattus norvegicus [10] = experiment: Effective dose in trained rats was determined at a dose of 55 (nmol/kg) Value in parentheses are with 95% confidence intervals; type: functional
Rattus norvegicus [11] = experiment: Percentage of animals selecting drug lever in trained rats at a dose 1760 (nmol/kg); type: functional; method in brief: as §2
Rattus norvegicus [12] = experiment: Compound was tested for its effect on animals. Value reported as number of rats disrupted in trained rats at a dose of 1760 (nmol/kg); type: functional; method in brief: as §2
[13] = molecular target: T2, 5-hydroxytryptamine receptor 2A; experiment: as §3; remark: listed apart in the source
Method in brief: as §4, with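 “CaCl2. Displacement of 0.75 nM [3H]ketanserin with 200–400 μg protein for 15 min at 37 °C, then GF/C filtration.” for “CaCl2.”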

Rattus norvegicus [14] = experiment: Compound was tested for its effect on animals. Value reported as number of rats disrupted in trained rats at a dose of 186 (nmol/kg); type: functional; method in brief: as §2
Rattus norvegicus [15] = experiment: Effective dose in trained rats was determined at a dose of 220 (nmol/kg); type: functional, organism-based
Rattus norvegicus [16] = experiment: Percentage of animals selecting drug lever in trained rats at a dose 220 (nmol/kg); type: functional; method in brief: as §2
Rattus norvegicus [17] = experiment: Percentage of animals selecting drug lever in trained rats at a dose 440 (nmol/kg); type: functional; method in brief: as §2
Rattus norvegicus [18] = experiment: Compound was tested for its effect on animals. Value reported as number of rats disrupted in trained rats at a dose of 440 (nmol/kg); type: functional; method in brief: as §2
Rattus norvegicus [19] = experiment: Compound was tested for its effect on animals. Value reported as number of rats disrupted in trained rats at a dose of 465 (nmol/kg); type: functional; method in brief: as §2
Rattus norvegicus [20] = experiment: Percentage of animals selecting drug lever in trained rats at a dose 372 (nmol/kg); type: functional; method in brief: as §2
Rattus norvegicus [21] = experiment: Effective dose in trained rats was determined at a dose of 47 (nmol/kg); type: functional
Rattus norvegicus [22] = experiment: Percentage of animals selecting drug lever in trained rats at a dose 93 (nmol/kg); type: functional; method in brief: as §1
Rattus norvegicus [23] = experiment: Percentage of animals selecting drug lever in trained rats at a dose 465 (nmol/kg); type: functional; method in brief: as §1
Rattus norvegicus [24] = experiment: Compound was tested for its effect on animals. Value reported as number of rats disrupted in trained rats at a dose of 372 (nmol/kg); type: functional; method in brief: as §2
Rattus norvegicus [25] = experiment: Compound was tested for its effect on animals. Value reported as number of rats disrupted in trained rats at a dose of 290 (nmol/kg); type: functional; method in brief: as §2
Rattus norvegicus [26] = experiment: Potency in trained rats was determined with relative to reference compound […] at a dose of 186 (nmol/kg); type: functional
Rattus norvegicus [27] = experiment: Compound was tested for its effect on animals. Value reported as number of rats disrupted in trained rats at a dose of 47 (nmol/kg); type: functional; method in brief: as §2
Rattus norvegicus [28] = experiment: Percentage of animals selecting drug lever in trained rats at a dose 290 (nmol/kg); type: functional; method in brief: as §2
Rattus norvegicus [29] = experiment: Compound was tested for its effect on animals. Value reported as number of rats disrupted in trained rats at a dose of 93 (nmol/kg); type: functional; method in brief: as §2

T2 sequence (P14842 whole entry): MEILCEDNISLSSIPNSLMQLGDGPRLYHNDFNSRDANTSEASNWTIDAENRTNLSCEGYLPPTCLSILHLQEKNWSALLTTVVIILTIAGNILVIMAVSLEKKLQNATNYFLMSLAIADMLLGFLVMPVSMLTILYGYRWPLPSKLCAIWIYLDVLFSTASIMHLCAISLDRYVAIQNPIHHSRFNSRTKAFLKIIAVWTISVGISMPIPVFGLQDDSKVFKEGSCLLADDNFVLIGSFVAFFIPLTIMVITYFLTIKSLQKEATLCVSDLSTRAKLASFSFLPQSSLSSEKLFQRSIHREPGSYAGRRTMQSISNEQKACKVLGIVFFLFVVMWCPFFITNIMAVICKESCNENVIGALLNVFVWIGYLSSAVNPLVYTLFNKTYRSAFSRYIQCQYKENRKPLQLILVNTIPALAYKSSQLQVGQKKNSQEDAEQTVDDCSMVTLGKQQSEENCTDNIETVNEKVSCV

## CCC[C@@H](C)NC(=O)[C@@H]1C=C2c3cccc4[nH]cc(c34)C[C@H]2N(C)C1
Rattus norvegicus [1]
  SDL: 14%
Rattus norvegicus [2]
  SDL: 100%
Rattus norvegicus [3]
  D: 30%
[4]
  Ki: 0.0006 µM
[5]
  Ki: 0.0045 µM
Rattus norvegicus [6]
  SDL: 44%
Rattus norvegicus [7]
  D: 0%
Rattus norvegicus [8]
  Potency: 0.47
Rattus norvegicus [9]
  D: 0%
Rattus norvegicus [10]
  ED50: 0.102 µmol/kg

## CCCC(C)NC(=O)[C@@H]1C=C2c3cccc4[nH]cc(c34)C[C@H]2N(C)C1 (some centres not stated)
Rattus norvegicus [11]
  SDL: 25%
Rattus norvegicus [12]
  D: 11%
[13]
  Ki: 0.105 µM
[4]
  Ki: 0.008 µM
Rattus norvegicus [14]
  D: 0%
Rattus norvegicus [15]
  ED50: inactive
Rattus norvegicus [16]
  SDL: 0%
Rattus norvegicus [17]
  SDL: 0%
Rattus norvegicus [18]
  D: 0%

## CC[C@@H](C)NC(=O)[C@@H]1C=C2c3cccc4[nH]cc(c34)C[C@H]2N(C)C1
Rattus norvegicus [19]
  D: 10%
Rattus norvegicus [20]
  SDL: 75%
[4]
  Ki: 0.0046 µM
Rattus norvegicus [21]
  ED50: 0.124 µmol/kg
[5]
  Ki: 0.034 µM
Rattus norvegicus [22]
  SDL: 50%
Rattus norvegicus [23]
  SDL: 100%
Rattus norvegicus [14]
  D: 27%
Rattus norvegicus [24]
  D: 0%
Rattus norvegicus [25]
  D: 10%
Rattus norvegicus [26]
  Potency: 0.39
Rattus norvegicus [27]
  D: 10%
Rattus norvegicus [28]
  SDL: 67%
Rattus norvegicus [29]
  D: 0%

## CCCCCC(C)NC(=O)[C@@H]1C=C2c3cccc4[nH]cc(c34)C[C@H]2N(C)C1 (some centres not stated)
[4]
  Ki: 0.014 µM
[5]
  Ki: 0.357 µM

## CCCCC[C@@H](C)NC(=O)[C@@H]1C=C2c3cccc4[nH]cc(c34)C[C@H]2N(C)C1
[4]
  Ki: 0.0033 µM
[5]
  Ki: 0.08 µM
